Assay results taken from ChEMBL document CHEMBL4229498 (Bioorg Med Chem, 2018).

Key:
[1] = Drug transport across apical to basolateral side in MDCK cells expressing MDR1 at 10 uM after 1 hr by mass spectrometer; type: ADME, cell-based, Canis lupus familiaris; settings: dog
Summary of the method: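 MDCK-mdr1 cells (human MDR1-transfected) were grown 4 days to confluence on Transwell-type filters in DMEM/F12 with 10% FBS and antibiotics. Compound was added apically at 10 µM in HBSS with 25 mM D-glucose, HEPES-buffered to pH 7.4, and incubated 1 h at 37 °C. Apical and basal samples were collected, and results are given as % transported apical to basal.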

Cannabinoid receptor 1 [2] = target: T1, Cannabinoid receptor 1 (Homo sapiens, UniProt P21554); assay: Displacement of [3H]-CP55940 from human CB1 receptor expressed in CHO cell membranes after 1 hr by liquid scintillation spectrometry
T1 sequence (P21554 whole entry): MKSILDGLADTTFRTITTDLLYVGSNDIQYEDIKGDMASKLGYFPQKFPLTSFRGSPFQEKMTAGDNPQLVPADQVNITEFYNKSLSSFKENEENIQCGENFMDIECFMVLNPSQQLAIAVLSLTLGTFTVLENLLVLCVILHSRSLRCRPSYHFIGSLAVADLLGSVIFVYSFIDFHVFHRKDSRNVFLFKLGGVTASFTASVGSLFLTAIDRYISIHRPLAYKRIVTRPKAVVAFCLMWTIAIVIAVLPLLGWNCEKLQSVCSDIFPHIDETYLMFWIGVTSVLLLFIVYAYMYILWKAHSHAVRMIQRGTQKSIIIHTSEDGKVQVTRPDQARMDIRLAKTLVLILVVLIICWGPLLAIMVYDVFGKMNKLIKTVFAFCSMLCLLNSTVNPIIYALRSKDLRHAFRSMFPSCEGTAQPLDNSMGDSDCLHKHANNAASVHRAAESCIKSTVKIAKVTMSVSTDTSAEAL

Cannabinoid receptor 2 = Cannabinoid receptor 2 (Homo sapiens, UniProt P34972); assay: Displacement of [3H]-CP55940 from human CB2 receptor expressed in CHO cell membranes after 1 hr by liquid scintillation spectrometry
Sequence of Cannabinoid receptor 2 (P34972 whole entry): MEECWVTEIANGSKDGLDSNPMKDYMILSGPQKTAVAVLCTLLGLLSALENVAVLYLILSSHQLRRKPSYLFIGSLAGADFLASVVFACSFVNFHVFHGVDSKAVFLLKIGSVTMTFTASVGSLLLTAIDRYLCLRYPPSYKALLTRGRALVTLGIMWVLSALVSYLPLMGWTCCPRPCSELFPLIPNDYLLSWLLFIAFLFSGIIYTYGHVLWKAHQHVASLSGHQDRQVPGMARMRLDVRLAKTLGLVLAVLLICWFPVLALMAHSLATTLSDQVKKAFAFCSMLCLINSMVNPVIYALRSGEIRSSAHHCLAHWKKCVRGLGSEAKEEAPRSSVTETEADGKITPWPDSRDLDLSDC

Cannabinoid receptor 1 [3] = target: T1, Cannabinoid receptor 1; settings: HEK293
Cannabinoid receptor 1 [4] = target: T1, Cannabinoid receptor 1; type: functional, cell-based, HEK293
[5] = Half life in C57BL6 mouse at […], po administered in cassette format; type: ADME, organism-based; settings: in vivo
[6] = Tmax in C57BL6 mouse plasma at […], po administered in cassette format; type: ADME, organism-based
[7] = Cmax in C57BL6 mouse plasma at […], po administered in cassette format; type: ADME, organism-based; design: dose 2.5 mg/kg, route oral
[8] = Ratio of drug level in brain to plasma in C57BL6 mouse at […], po administered in cassette format; type: ADME, organism-based

SMILES | Drug transport [1] | Ki (Cannabinoid receptor 1 [2]) | Ki (Cannabinoid receptor 2) | further results
O=C(CN1CCCCC1)N1CCN(c2ncnc3c2nc(-c2ccccc2Cl)n3-c2ccc(Cl)cc2)CC1 | 5% | 21 nM | 5000 nM | –
O=S(=O)(C1CC1)N1CCN(c2ncnc3c2nc(-c2ccccc2Cl)n3-c2ccc(Cl)cc2)CC1 | 4% | 5 nM | – | –
O=C(N1CCCC1)N1CCN(c2ncnc3c2nc(-c2ccccc2Cl)n3-c2ccc(Cl)cc2)CC1 | – | 13 nM | – | –
CCOCC(=O)N1CCN(c2ncnc3c2nc(-c2ccccc2Cl)n3-c2ccc(Cl)cc2)CC1 | – | 11 nM | > 10000 nM | –
O=C(CC1CCOC1)N1CCN(c2ncnc3c2nc(-c2ccccc2Cl)n3-c2ccc(Cl)cc2)CC1 (stereo not given) | – | 8 nM | 3000 nM | –
CC(C)S(=O)(=O)N1CCN(c2ncnc3c2nc(-c2ccccc2Cl)n3-c2ccc(Cl)cc2)CC1 | 11% | – | – | –
CC(C)CS(=O)(=O)N1CCN(c2ncnc3c2nc(-c2ccccc2Cl)n3-c2ccc(Cl)cc2)CC1 | 0% | – | 2800 nM | –
CCCCS(=O)(=O)N1CCN(c2ncnc3c2nc(-c2ccccc2Cl)n3-c2ccc(Cl)cc2)CC1 | 5% | – | – | –
O=C(CC1CCCC1)N1CCN(c2ncnc3c2nc(-c2ccccc2Cl)n3-c2ccc(Cl)cc2)CC1 | – | 0.4 nM | > 10000 nM | –
O=C(Nc1ccc(F)c(F)c1)N1CCN(c2ncnc3c2nc(-c2ccccc2Cl)n3-c2ccc(Cl)cc2)CC1 | 0% | – | – | –
CS(=O)(=O)N1CCN(c2ncnc3c2nc(-c2ccccc2Cl)n3-c2ccc(Cl)cc2)CC1 | 14% | 24 nM | 1700 nM | –
O=C(OC1CCC1)N1CCN(c2ncnc3c2nc(-c2ccccc2Cl)n3-c2ccc(Cl)cc2)CC1 | – | 3 nM | 3400 nM | –
CCS(=O)(=O)N1CCN(c2ncnc3c2nc(-c2ccccc2Cl)n3-c2ccc(Cl)cc2)CC1 | 18% | 3 nM | – | –
CC(C)(C)OC(=O)N1CCN(c2ncnc3c2nc(-c2ccccc2Cl)n3-c2ccc(Cl)cc2)CC1 | 3% | 5 nM | 3400 nM | –
O=C(OCC1CCC1)N1CCN(c2ncnc3c2nc(-c2ccccc2Cl)n3-c2ccc(Cl)cc2)CC1 | 0% | 3 nM | 4600 nM | Ke (Cannabinoid receptor 1 [3]): 12 nM
O=C(C1CCSCC1)N1CCN(c2ncnc3c2nc(-c2ccccc2Cl)n3-c2ccc(Cl)cc2)CC1 | – | – | 530 nM | –
O=C(NC1CCCC1)N1CCN(c2ncnc3c2nc(-c2ccccc2Cl)n3-c2ccc(Cl)cc2)CC1 | 3% | – | – | –

SMILES | Drug transport [1] | Ki (Cannabinoid receptor 1 [2]) | Ki (Cannabinoid receptor 2) | further results
CC(C)(C)CC(=O)N1CCN(c2ncnc3c2nc(-c2ccccc2Cl)n3-c2ccc(Cl)cc2)CC1 | – | 2 nM | 5000 nM | –
O=C(Nc1ccc(OC(F)F)nc1)N1CCN(c2ncnc3c2nc(-c2ccccc2Cl)n3-c2ccc(Cl)cc2)CC1 | 1.1% | – | > 10000 nM | EC50 (Cannabinoid receptor 1 [4]): 590 nM; half-life [5]: 6.1 h; Tmax [6]: 4 h; Cmax [7]: 500 ng/mL; BPR [8]: 0.18
O=C(Nc1ccc(F)cc1)N1CCN(c2ncnc3c2nc(-c2ccccc2Cl)n3-c2ccc(Cl)cc2)CC1 | 0% | – | – | –
CCCCC(=O)N1CCN(c2ncnc3c2nc(-c2ccccc2Cl)n3-c2ccc(Cl)cc2)CC1 | 0% | 6 nM | – | –
O=C(N1CCN(c2ncnc3c2nc(-c2ccccc2Cl)n3-c2ccc(Cl)cc2)CC1)C(F)(F)F | – | – | 130 nM | –
CCCS(=O)(=O)N1CCN(c2ncnc3c2nc(-c2ccccc2Cl)n3-c2ccc(Cl)cc2)CC1 | 6% | – | – | –
O=C(Nc1ccc(F)cc1F)N1CCN(c2ncnc3c2nc(-c2ccccc2Cl)n3-c2ccc(Cl)cc2)CC1 | 1.4% | 5 nM | – | –
O=C(Nc1ccccn1)N1CCN(c2ncnc3c2nc(-c2ccccc2Cl)n3-c2ccc(Cl)cc2)CC1 | 1.2% | – | – | –
O=C(NS(=O)(=O)c1ccccc1F)N1CCN(c2ncnc3c2nc(-c2ccccc2Cl)n3-c2ccc(Cl)cc2)CC1 | – | 250 nM | – | –
O=C(Nc1ccccc1)N1CCN(c2ncnc3c2nc(-c2ccccc2Cl)n3-c2ccc(Cl)cc2)CC1 | 1% | – | – | –
N=C(Nc1ccc(F)cc1)N1CCN(c2ncnc3c2nc(-c2ccccc2Cl)n3-c2ccc(Cl)cc2)CC1 | 0.4% | – | – | –
O=C(Nc1ccccc1F)N1CCN(c2ncnc3c2nc(-c2ccccc2Cl)n3-c2ccc(Cl)cc2)CC1 | 5% | – | – | –
O=C(C1COc2ccccc2O1)N1CCN(c2ncnc3c2nc(-c2ccccc2Cl)n3-c2ccc(Cl)cc2)CC1 (stereo not given) | 0% | 5 nM | – | –
O=S(=O)(CC1CCCCC1)N1CCN(c2ncnc3c2nc(-c2ccccc2Cl)n3-c2ccc(Cl)cc2)CC1 | – | 1.7 nM | 91 nM | –
O=S(=O)(CC1CCOCC1)N1CCN(c2ncnc3c2nc(-c2ccccc2Cl)n3-c2ccc(Cl)cc2)CC1 | 9% | 3 nM | 3000 nM | –
CC(C(=O)N1CCN(c2ncnc3c2nc(-c2ccccc2Cl)n3-c2ccc(Cl)cc2)CC1)c1ccccc1 (stereo not given) | – | 3 nM | 560 nM | –
O=S(=O)(CCC(F)(F)F)N1CCN(c2ncnc3c2nc(-c2ccccc2Cl)n3-c2ccc(Cl)cc2)CC1 | – | 1.2 nM | 500 nM | –
